# Bioassay records: PubChem BioAssay, several laboratories
# Sampled rows, rich in hits. Any-hit rate of the full collection: about 0.74%.
# RGS16-Gao HTS: RGS16-Galphao interaction regulator (human) | AID 1441 | O15492+P09471 | 0.38% of 220,000 active | binding response (% of control), % at 10 µM | bead-based flow cytometry RGS16-Galphao binding, fluorescence; actives lie on both sides;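 further: Galphao activated by GDP with aluminum fluoride before binding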
# Target sequence (O15492 whole entry, looked up): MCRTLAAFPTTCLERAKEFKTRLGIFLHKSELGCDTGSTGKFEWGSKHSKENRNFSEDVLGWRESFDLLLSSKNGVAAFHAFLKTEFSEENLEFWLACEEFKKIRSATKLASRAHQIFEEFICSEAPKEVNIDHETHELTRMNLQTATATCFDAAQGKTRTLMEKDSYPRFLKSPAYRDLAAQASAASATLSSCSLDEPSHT
# Target sequence (P09471 whole entry, looked up): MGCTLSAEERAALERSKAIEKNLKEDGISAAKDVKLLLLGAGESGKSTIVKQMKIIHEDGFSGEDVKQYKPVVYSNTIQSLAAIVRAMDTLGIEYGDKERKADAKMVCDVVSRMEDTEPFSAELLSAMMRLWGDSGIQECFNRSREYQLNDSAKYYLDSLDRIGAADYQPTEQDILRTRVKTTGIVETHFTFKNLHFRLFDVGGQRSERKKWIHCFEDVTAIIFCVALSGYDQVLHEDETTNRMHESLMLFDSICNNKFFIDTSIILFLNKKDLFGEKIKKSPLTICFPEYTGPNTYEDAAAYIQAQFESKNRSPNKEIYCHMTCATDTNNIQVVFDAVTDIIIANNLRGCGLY
# Biofilm kill mix: mixture kills Candida albicans biofilm cells; 0.02% of 120,000 active; AID 1242; inhibition, % at 7.6 µM; C. albicans biofilm persisters + clotrimazole, fluorescence viability; primary screen in compound mixtures of four per well;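 further: compounds exposed to preformed 24 h biofilms for 48 h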
#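 Test system: C. albicans CAF4-2 wild-type biofilms; buffer or medium: RPMI/MOPS medium, pH 7.0; schedule: 24 h biofilm formation, then 48 h compound exposure, 37 °C; detection: Alamar Blue fluorescence; measure: percent inhibition of biofilm viability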
# RGS4-Gao reg: human RGS4-Galphao interaction regulation; binding response (% of control), % at 10 µM; 0.33% of 220,000 active; Multiplexed bead flow cytometry, RGS4-Galphao binding; actives lie on both sides; P09471; in the data active means binding response below about 49% or above about 150%; inactive means in between;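 further: fluorescent Galphao activated with aluminum fluoride binding bead-coupled RGS4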
# Target sequence (P09471 whole entry, looked up): as above
# RGS7-Gao reg: human RGS7-Galphao interaction regulation; P09471; Multiplexed bead flow cytometry, RGS7-Galphao binding; actives lie on both sides; binding response (% of control), % at 10 µM; 0.35% of 220,000 active; in the data active means binding response below about 49% or above about 150%; inconclusive means no clear call, values can overlap the other calls; inactive means in between;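 further: fluorescent Galphao held in activated GDP-AlF4 state binding bead-coupled RGS7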
# RGS8-Gao reg: modulates binding of RGS8 to human Galphao. AID 1423. 0.34% of 220,000 active. response (percent of control binding), % at 10 µM. multiplexed bead flow cytometry; actives lie on both sides; in the data active means response below about 60% or above about 140%; inactive means in between;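 further: Galphao activated as the GDP aluminium fluoride complex binding bead-coupled RGS8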
# RGS4-Gao HTS: RGS4-Galphao interaction regulator (human); shares compounds with RGS16-Gao HTS; multiplexed bead flow cytometry, RGS–Galpha-o binding; RGS4–Galpha-o binding response, % at 10 µM; 99% of 1,600 active;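 further: fluorescently labeled Galpha-o bound to GDP with aluminium fluoride binding biotinylated RGS beads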
# Avidin counter: interferes with biotinylated probe binding to avidin beads; shares compounds with RGS16-Gao HTS; streptavidin beads, fluorescein-biotin binding, flow cytometry; inhibition, % at 10 µM; 1,700 tested, under 10 active; AID 1783;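 active means inhibition above 50%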;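 further: median green fluorescence of gated singlet beads compared with DMSO control wells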
# RGS8-Gao single: confirmation of regulators of human RGS8-Galphao interaction; shares compounds with RGS16-Gao HTS; bead-based flow cytometry RGS8-Galphao binding, fluorescence; actives lie on both sides; binding response (% of control), % at 10 µM; 3% of 1,700 active; in the data active means binding response below about 72% or above about 130%; inactive means in between;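 further: Galphao activated as GDP AlF4 complex before binding bead RGS8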
# RGS7-Gao single: RGS7-Galphao interaction regulation, single point confirmation | bead-based flow cytometry RGS7-Galphao binding; actives lie on both sides | response (percent of control binding), % at 10 µM | shares compounds with RGS16-Gao HTS | 7.8% of 1,700 active; in the data active means response below about 75% or above about 130%; inactive means in between;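 further: fluorescent Galphao activated with GDP and aluminum fluoride binding bead-coupled RGS7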
# RGS16-Gao single: RGS16-Galphao interaction regulation, single point confirmation. shares compounds with RGS16-Gao HTS. response (% of control binding), % at 10 µM. bead-based flow cytometry, RGS16-Galphao binding; actives lie on both sides. AID 1838. 4% of 1,700 active; in the data active means response below about 74% or above about 130%; inactive means in between;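 further: Galphao activated as the GDP aluminium fluoride complex binding bead-coupled RGS16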
# RGS4-Gao single: RGS4-Galphao interaction regulation, single point confirmation; 4% of 1,700 active; binding response (% of control), % at 10 µM; shares compounds with RGS16-Gao HTS; RGS4-Galphao binding, multiplexed bead flow cytometry; actives lie on both sides; in the data active means binding response below about 74% or above about 130%; inactive means in between
# RGS19-Gao conf: confirmation of regulators of human RGS19-Galphao interaction; response (percent of control binding), % at 10 µM; shares compounds with RGS16-Gao HTS; bead-based flow cytometry RGS19-Galphao binding; actives lie on both sides; AID 1841; 5% of 1,700 active; in the data active means response below about 50% or above about 160%; inactive means in between
# A number is an active result; i = inactive; ? = inconclusive; nt = no result given; [ ] = dose if it differs, or a comment. Unless noted, how the calls were made is not given here.
SMILES,RGS16-Gao HTS,Biofilm kill mix,RGS4-Gao reg,RGS7-Gao reg,RGS8-Gao reg,RGS4-Gao HTS,Avidin counter,RGS8-Gao single,RGS7-Gao single,RGS16-Gao single,RGS4-Gao single,RGS19-Gao conf
CNC(=O)/C(C#N)=C/c1cc(C)n(-c2ccc(N3CCOCC3)cc2)c1C,216.3[activator],i,253.6[activator],?,i,nt,i,i,i,i,i,i
CSCCC(NS(=O)(=O)c1ccc(F)cc1)C(=O)NCc1ccc(S(N)(=O)=O)cc1 (stereo not drawn),i,i,i,?,i,nt,nt,nt,nt,nt,nt,nt
CC(C)(C)c1ccc(COn2ccnc2)cc1,i,i,i,i,i,nt,nt,nt,nt,nt,nt,nt
O=C(NCCN1CCN(Cc2ccc([N+](=O)[O-])cc2)CC1)C(=O)Nc1ccccc1,i,nt,i,i,i,nt,nt,nt,nt,nt,nt,nt
Cc1ccc(-c2nn[nH]n2)cc1,nt,nt,nt,nt,nt,nt,i,i,i,i,i,i
COc1ccccc1/C=C/C=C1\Oc2c(ccc(O)c2CN2CCN(CCO)CC2)C1=O,i,i,218.0[activator],246.5[activator],146.0[activator],nt,i,i,i,i,i,i
N=C1c2ccccc2CN1NC(=O)c1cccc(S(=O)(=O)N2CCOCC2)c1,236.3[activator],i,i,i,i,115.8,i,i,165.5[activator],125.7[activator],127.0[activator],323.9[activator]
O=C1/C(=C/C=C/c2ccccc2)Oc2c1ccc(O)c2CN1CCN(CCO)CC1,i,i,i,?,i,nt,nt,nt,nt,nt,nt,nt
O=C(Nc1cccc([N+](=O)[O-])c1)c1ccc2ccccc2c1O,i,i,i,?,i,nt,nt,nt,nt,nt,nt,nt
CC(C)Cn1c(-c2nn(C)cc2Cl)n[nH]c1=S,i,nt,49.3,45.2,58.6,nt,i,i,i,i,i,i
CN(C)CCC(O)(c1ccccc1)c1ccccc1,i,nt,i,i,i,nt,nt,nt,nt,nt,nt,nt
CC1=CC(C)(C)N=C(NC#N)N1,i,nt,42.3,44.3,i,nt,i,i,i,i,i,i
CSc1nc(-c2ccccc2)nn1S(=O)(=O)c1ccccc1,199.2[activator],i,173.2[activator],171.2[activator],i,nt,i,i,i,i,i,i
COc1ccc(NC(=O)c2cc3c(=O)n4ccccc4nc3n2C)cc1OC,i,i,i,i,i,nt,nt,nt,nt,nt,nt,nt
COC(=O)c1ccc(C#Cc2ccccc2)o1,i,i,i,?,i,nt,nt,nt,nt,nt,nt,nt
CCC(C)(C)n1nnnc1CN1CCSCC1,i,nt,158[activator],i,i,nt,i,i,i,i,i,i
CCN(CC)C(=O)CN1CCN(c2ncccn2)CC1,i,nt,i,i,142.0[activator],120.2,i,i,i,i,i,i
O=C(NCCc1ccccc1)c1ccco1,i,i,i,i,i,nt,nt,nt,nt,nt,nt,nt
COc1ccc(N2CCN(C(=O)c3cccc4nc(C)oc34)CC2)cc1,12.7,i,22.2,18.5,15.1,nt,i,i,i,i,i,i
Cc1ccc(CNC(=O)c2cc3c(s2)CN(Cc2ccccc2)C3)cc1,i,i,i,i,i,nt,nt,nt,nt,nt,nt,nt
COc1ccc(-n2c(C)cc(-c3csc(N)n3)c2C)cc1,0.5,i,12.9,-0.7,12.7,nt,i,i,i,i,i,i
CC(C)(C)c1ccc(NC(=O)c2c(F)cccc2Cl)cc1,i,i,i,?,i,nt,nt,nt,nt,nt,nt,nt
CC(=O)NCC(=O)OCC(=O)c1ccc(Br)cc1,i,i,i,i,i,nt,nt,nt,nt,nt,nt,nt
O=Cc1sc(N2CCOCC2)nc1-c1ccccc1,i,i,i,i,i,nt,nt,nt,nt,nt,nt,nt
Cc1nnc(N2CCOCC2)c2nn(-c3ccccc3)c(C)c12,i,i,i,i,147[activator],149,i,i,i,i,i,i
SMILES,RGS16-Gao HTS,Biofilm kill mix,RGS4-Gao reg,RGS7-Gao reg,RGS8-Gao reg,RGS4-Gao HTS,Avidin counter,RGS8-Gao single,RGS7-Gao single,RGS16-Gao single,RGS4-Gao single,RGS19-Gao conf
Cc1ccc2cc3c(nc2c1)OCC3,i,i,i,?,i,nt,nt,nt,nt,nt,nt,nt
Cc1ccccc1CSc1nn2c(=O)c(C)nnc2s1,i,i,i,211.2[activator],i,115.6,i,i,i,i,i,i
COc1ccc(Cl)cc1C(=O)NNC(=O)CN1C(=O)C2CC=CCC2C1=O (stereo not drawn),i,i,i,i,i,nt,nt,nt,nt,nt,nt,nt
Cn1c(=O)c2c(nc(OCC3COC(C)(C)O3)n2Cc2ccccc2F)n(C)c1=O (stereo not drawn),i,nt,165[activator],164[activator],145[activator],nt,i,i,i,i,i,i
O=C(NCc1cccnc1)c1ccc(COc2ccc(Cl)cc2Cl)o1,i,i,i,i,i,nt,nt,nt,nt,nt,nt,nt
Cc1nc2c(-c3ccc(F)cc3)c(C)nn2c(C)c1CCC(=O)Nc1ccccc1F,i,i,i,?,i,nt,nt,nt,nt,nt,nt,nt
Cc1nn(-c2ccccn2)c2c1C(=O)CC(C)(C)C2Br (stereo not drawn),i,i,i,?,i,nt,nt,nt,nt,nt,nt,nt
C/C(=N\Nc1ccc(C(=O)O)cc1)c1ccc(S(=O)(=O)NCc2ccco2)cc1,i,i,i,?,i,nt,nt,nt,nt,nt,nt,nt
CN(C)C(=O)c1sccc1Oc1ccc(F)cc1[N+](=O)[O-],i,i,i,i,i,nt,nt,nt,nt,nt,nt,nt
Cc1ccc(C(=O)N/C(=C\c2ccc3c(c2)OCO3)C(=O)Nc2ccc(C(=O)O)cc2)cc1,i,i,i,?,i,nt,nt,nt,nt,nt,nt,nt
CCOc1ccc(NC(=O)CC2C(=O)N(c3ccccc3)C(=O)N2Cc2ccccn2)cc1 (stereo not drawn),i,nt,i,i,144.1[activator],135.3,i,i,i,i,i,i
CCCOc1ccccc1/C=C(\C#N)C(=O)Nc1cccnc1,i,i,i,?,i,nt,nt,nt,nt,nt,nt,nt
COc1cc(CCC(=O)O)on1,-8.1,i,-10,?,20,nt,i,i,i,i,i,i
CN(C)CCCNC(=O)c1ccc(/C=N/O)nc1,9.7,i,6.1,-11,12,nt,i,i,i,i,i,i
O=[N+]([O-])c1cc(Cl)cc(/C=N/Nc2nc3ccccc3s2)c1O,i,i,i,i,i,nt,nt,nt,nt,nt,nt,nt
Nc1nonc1-n1nnc(C(=O)N/N=C/c2ccccc2Cl)c1COc1ccc(F)cc1,i,i,i,?,i,nt,nt,nt,nt,nt,nt,nt
FC(F)(F)c1nnc2ccc(N3CCCCCC3)nn12,nt,nt,i,i,173.1[activator],148.9,i,i,i,i,i,i
O=C(C(=O)N1CCCc2ccccc21)N1CCCc2ccccc21,182.2[activator],i,i,i,i,104.8,i,i,i,i,i,i
O=C(NCCNC(=O)C1CC2CCC1C2)C1CC2CCC1C2 (stereo not drawn),i,nt,i,186[activator],i,123,i,i,i,i,i,i
Cc1cc(NC(=O)c2ccco2)ccc1-n1cnnn1,i,nt,i,i,i,nt,nt,nt,nt,nt,nt,nt
COc1ccc(CCCc2nnc(SCC(=O)Nc3nc(C)cs3)n2C)cc1,i,nt,i,i,i,nt,nt,nt,nt,nt,nt,nt
